One series has as its system PBMC. The experiment in a line: Inhibition of T cell proliferation in PBMC cells. Format: functional, cell-based. To be noted: Homo sapiens. The essentials:
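Human PBMCs isolated from heparinized whole blood by density gradient and plated at 5 × 10^4 cells/well in RPMI 1640 with 10% FBS. Stimulated with anti-CD3 OKT3 (200 ng/mL) plus soluble anti-CD28 (1 µg/mL). Compounds tested in triplicate from 3.3 µM in 3-fold dilutions with 0.5% DMSO for 72 h.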

The target of series [1] is Inosine-5'-monophosphate dehydrogenase 2 (Homo sapiens, UniProt P12268). The experiment in a line: Inhibition of human IMPDH2.
The subject of a further series is CCRF-CEM. Nature of the series: Inhibition of CEM cell proliferation. Format: functional, cell-based. To be noted: Homo sapiens. The essentials: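 Human CEM T-lymphoblasts grown in RPMI 1640 with 10% heat-inactivated FBS and penicillin/streptomycin. Seeded at 3000 cells/well with 0.5% DMSO; compounds tested in triplicate from 10 µM top concentration in 3-fold dilutions.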

Series [2] in a line: Volume of distribution at steady state in rat at 2 mg/kg, iv. To be noted: in vivo, read-out: Vdss. The arrangement: dose 2 mg/kg, route intravenous. Format: ADME, organism-based. The essentials: (§1)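 Rat and cynomolgus monkey PK: oral dose 10 mg/kg and iv dose 2 mg/kg; oral vehicle 60% PEG400/40% HCl at pH 3. Cmax, Tmax and AUC taken from the oral arm; T1/2, MRT, Cl and Vss from the iv arm; Fpo calculated. Values are the mean ± SD of three animals.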

The nature of series [3]: Volume of distribution at steady state in cynomolgus monkey at 2 mg/kg, iv. Format: ADME, organism-based, Macaca fascicularis. Further details: dose 2 mg/kg, route intravenous. To be noted: in vivo, read-out: Vdss. In a few lines: as §1
Series [4] in a line: Half life in cynomolgus monkey at 2 mg/kg, iv. The arrangement: dose 2 mg/kg, route intravenous. Format: ADME, organism-based, Macaca fascicularis. To be noted: in vivo. In a few lines: as §1
Series [5] in a line: AUC in rat at 10 mg/kg, po. It is filed as ADME, organism-based. Further details: dose 10 mg/kg, route oral. To be noted: plasma. In a few lines:
as §1

Series [6] is described as follows: Bioavailability in cynomolgus monkey at 10 mg/kg, po. To be noted: in vivo.
For another series, the target named is Cytochrome P450 2D6 (Homo sapiens, UniProt P10635). Nature of the series: Inhibition of CYP2D6. Format: ADME. The essentials: (§2)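 Inhibition measured against isolated CYP enzymes.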
A short description of series [7]: Bioavailability in rat at 10 mg/kg, po. It is filed as ADME, organism-based. To be noted: in vivo. The essentials: as §1
For a further series, the target named is T1, Cytochrome P450 1A2 (Homo sapiens, UniProt P05177).
T1 sequence (P05177 whole entry): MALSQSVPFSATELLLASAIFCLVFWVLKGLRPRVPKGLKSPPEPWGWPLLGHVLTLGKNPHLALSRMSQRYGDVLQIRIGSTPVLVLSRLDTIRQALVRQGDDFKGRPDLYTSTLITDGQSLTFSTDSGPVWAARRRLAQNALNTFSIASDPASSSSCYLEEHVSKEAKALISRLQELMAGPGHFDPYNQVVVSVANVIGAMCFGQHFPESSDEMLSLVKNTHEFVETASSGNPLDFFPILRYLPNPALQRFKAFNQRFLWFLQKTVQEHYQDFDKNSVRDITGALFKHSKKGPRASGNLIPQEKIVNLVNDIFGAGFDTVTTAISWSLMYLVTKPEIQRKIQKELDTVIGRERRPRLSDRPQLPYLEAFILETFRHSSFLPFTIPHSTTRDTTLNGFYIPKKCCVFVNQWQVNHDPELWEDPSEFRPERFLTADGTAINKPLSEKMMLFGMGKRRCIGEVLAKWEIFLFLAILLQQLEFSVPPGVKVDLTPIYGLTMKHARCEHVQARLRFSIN
Nature of the series: Inhibition of CYP1A2. It is filed as ADME. The essentials: as §2

The nature of series [8]: AUC in cynomolgus monkey at 10 mg/kg, po. Further details: dose 10 mg/kg, route oral. Format: ADME, organism-based, Macaca fascicularis. To be noted: plasma. The essentials:
as §1

The nature of series [9]: Mean residence time in rat at 2 mg/kg, iv. Format: ADME, organism-based. The arrangement: dose 2 mg/kg, route intravenous. To be noted: in vivo. In a few lines:
as §1

Series [10] is described as follows: Half life in rat at 2 mg/kg, iv. Format: ADME, organism-based. The arrangement: dose 2 mg/kg, route intravenous. To be noted: in vivo. The essentials: as §1
The nature of series [11]: Clearance in rats at 2 mg/kg, iv. It is filed as ADME, organism-based. Further details: dose 2 mg/kg, route intravenous. To be noted: rat, in vivo. In a few lines: as §1
Series [12] is described as follows: Clearance in cynomolgus monkey at 2 mg/kg, iv. To be noted: in vivo. Format: ADME, organism-based, Macaca fascicularis. Further details: dose 2 mg/kg, route intravenous. In a few lines: as §1
Series [13] deals with Rattus norvegicus. Nature of the series: Tmax in rat at 10 mg/kg, po. It is filed as ADME, organism-based. Further details: dose 10 mg/kg, route oral. To be noted: in vivo. In a few lines: as §1
Series [14] deals with Rattus norvegicus. The experiment in a line: Efficacy against Freund's complete adjuvant-induced arthritis in Lewis rat assessed as inhibition of paw swelling at 10 mg/kg, po after 21 days. Format: functional, organism-based. Further details: dose 10 mg/kg. In a few lines:
(§3)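 Male Lewis rats; arthritis induced by subcutaneous Freund's complete adjuvant at the tail base. Oral dosing once daily for 21 days from day 0, in 60% PEG400/40% 0.01 N HCl vehicle; 8 rats per group. Hind paw volume was measured by plethysmometry at baseline and over three weeks, and the increase above baseline was calculated. Groups were compared with vehicle by Student's t test.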

Series [15] is described as follows: Lipophilicity, log P of the compound. To be noted: octanol/water. It is filed as physicochemical.
The subject of series [16] is Rattus norvegicus. Nature of the series: Efficacy against Freund's complete adjuvant-induced arthritis in Lewis rat assessed as inhibition of paw swelling at 25 mg/kg, po after 21 days. It is filed as functional, organism-based. Further details: dose 25 mg/kg. The essentials:
as §3

For a further series, the target named is Cytochrome P450 3A4 (Homo sapiens, UniProt P08684). The experiment in a line: Inhibition of CYP3A4. It is filed as ADME. The essentials:
as §2

A short description of series [17]: Cmax in rat at 10 mg/kg, po. It is filed as ADME, organism-based. The arrangement: dose 10 mg/kg, route oral. To be noted: in vivo. The essentials: as §1
The nature of series [18]: Mean residence time in cynomolgus monkey at 2 mg/kg, iv. It is filed as ADME, organism-based, Macaca fascicularis. Further details: dose 2 mg/kg, route intravenous. To be noted: in vivo. The essentials:
as §1

Series [19] can be described thus: Cmax in cynomolgus monkey at 10 mg/kg, po. Format: ADME, organism-based, Macaca fascicularis. Further details: dose 10 mg/kg, route oral. To be noted: in vivo. The essentials: as §1
For series [20], the system named is Rattus norvegicus. The experiment in a line: Efficacy against Freund's complete adjuvant-induced arthritis in Lewis rat assessed as inhibition of paw swelling at 50 mg/kg, po after 21 days. It is filed as functional, organism-based. Further details: dose 50 mg/kg. The essentials:
as §3

The next series deals with Cytochrome P450 2C19 (Homo sapiens, UniProt P33261). The experiment in a line: Inhibition of CYP2C19. Format: ADME. The essentials:
as §2

The target of the next series is Cytochrome P450 2C9 (Homo sapiens, UniProt P11712). Nature of the series: Inhibition of CYP2C9. It is filed as ADME. The essentials: as §2
The test system of another series is Serum. Nature of the series: Protein binding in serum. Format: ADME, cell-free. To be noted: human.
A short description of series [21]: Permeability across Caco-2 cells. To be noted: human, read-out: permeability. Format: ADME, cell-based.

Calls of active or inactive are those of the source. The rule behind the calls is not given here.

This is an account of results in ChEMBL document CHEMBL1146203, “Acridone-based inhibitors of inosine 5'-monophosphate dehydrogenase: discovery and SAR leading to the identification of N-(2-(6-(4-ethylpiperazin-1-yl)pyridin-3-yl)propan-2-yl)-2- fluoro-9-oxo-9,10-dihydroacridine-3-carboxamide (BMS-566419)” (J Med Chem, 2007).

The IC50 is the midpoint of a concentration-inhibition curve. As a reminder, the half-life is how long it takes for the measured level to halve. Usually AUC stands for the area under the concentration-time curve, a measure of exposure. In general, bioavailability refers to the share of a dose that reaches the circulation, judged against a reference dose that is usually intravenous. The MRT is a mean duration of stay, worked out from the concentration-time curve. In general, clearance refers to the volume of plasma or blood freed of the substance per unit of time. The term Tmax denotes the time at which the peak concentration occurs. As usually defined, the logP is a log measure of how a compound divides between an organic and an aqueous phase. By Cmax is commonly meant the highest concentration seen after dosing.

Chain of Cytochrome P450 2D6 (P10635 whole entry): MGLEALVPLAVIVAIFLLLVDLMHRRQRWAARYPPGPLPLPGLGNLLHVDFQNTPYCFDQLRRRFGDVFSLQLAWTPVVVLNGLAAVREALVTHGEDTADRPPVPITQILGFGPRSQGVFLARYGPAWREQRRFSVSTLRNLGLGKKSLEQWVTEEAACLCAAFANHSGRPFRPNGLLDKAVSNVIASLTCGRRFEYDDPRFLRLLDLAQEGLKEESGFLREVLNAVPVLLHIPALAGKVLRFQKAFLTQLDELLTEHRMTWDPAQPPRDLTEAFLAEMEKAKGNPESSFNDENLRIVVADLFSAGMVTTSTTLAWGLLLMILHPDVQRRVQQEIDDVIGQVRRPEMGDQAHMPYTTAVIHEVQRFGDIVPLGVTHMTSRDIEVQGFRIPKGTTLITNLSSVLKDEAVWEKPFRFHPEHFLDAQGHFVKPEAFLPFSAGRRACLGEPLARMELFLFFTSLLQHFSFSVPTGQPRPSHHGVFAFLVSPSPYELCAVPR
Chain of Cytochrome P450 2C9 (P11712 whole entry): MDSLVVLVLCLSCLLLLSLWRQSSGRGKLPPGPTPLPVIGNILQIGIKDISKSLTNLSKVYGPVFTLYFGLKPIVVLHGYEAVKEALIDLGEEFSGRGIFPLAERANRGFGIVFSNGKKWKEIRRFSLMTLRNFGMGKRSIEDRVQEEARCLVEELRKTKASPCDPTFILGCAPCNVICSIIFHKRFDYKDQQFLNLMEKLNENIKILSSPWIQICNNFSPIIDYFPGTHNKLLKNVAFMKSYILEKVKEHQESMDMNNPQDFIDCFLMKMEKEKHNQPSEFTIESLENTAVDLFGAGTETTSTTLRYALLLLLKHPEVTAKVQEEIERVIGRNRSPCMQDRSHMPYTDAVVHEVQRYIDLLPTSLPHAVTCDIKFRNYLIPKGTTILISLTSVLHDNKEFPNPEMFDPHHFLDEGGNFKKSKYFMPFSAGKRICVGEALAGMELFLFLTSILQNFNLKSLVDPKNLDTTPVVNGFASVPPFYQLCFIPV
Chain of Cytochrome P450 3A4 (P08684 whole entry): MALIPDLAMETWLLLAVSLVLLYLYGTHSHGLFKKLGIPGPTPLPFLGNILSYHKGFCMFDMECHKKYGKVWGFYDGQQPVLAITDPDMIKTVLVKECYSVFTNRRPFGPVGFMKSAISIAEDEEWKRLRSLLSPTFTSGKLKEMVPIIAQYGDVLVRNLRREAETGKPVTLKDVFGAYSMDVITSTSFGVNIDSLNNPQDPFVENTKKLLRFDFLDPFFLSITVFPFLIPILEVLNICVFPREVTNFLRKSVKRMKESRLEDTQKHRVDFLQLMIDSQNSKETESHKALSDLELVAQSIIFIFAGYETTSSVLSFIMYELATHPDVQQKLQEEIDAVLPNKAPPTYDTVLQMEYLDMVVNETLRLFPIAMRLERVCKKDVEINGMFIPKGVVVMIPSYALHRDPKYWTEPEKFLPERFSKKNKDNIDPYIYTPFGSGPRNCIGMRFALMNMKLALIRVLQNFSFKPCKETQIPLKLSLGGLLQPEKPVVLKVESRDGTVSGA
Chain of Cytochrome P450 2C19 (P33261 whole entry): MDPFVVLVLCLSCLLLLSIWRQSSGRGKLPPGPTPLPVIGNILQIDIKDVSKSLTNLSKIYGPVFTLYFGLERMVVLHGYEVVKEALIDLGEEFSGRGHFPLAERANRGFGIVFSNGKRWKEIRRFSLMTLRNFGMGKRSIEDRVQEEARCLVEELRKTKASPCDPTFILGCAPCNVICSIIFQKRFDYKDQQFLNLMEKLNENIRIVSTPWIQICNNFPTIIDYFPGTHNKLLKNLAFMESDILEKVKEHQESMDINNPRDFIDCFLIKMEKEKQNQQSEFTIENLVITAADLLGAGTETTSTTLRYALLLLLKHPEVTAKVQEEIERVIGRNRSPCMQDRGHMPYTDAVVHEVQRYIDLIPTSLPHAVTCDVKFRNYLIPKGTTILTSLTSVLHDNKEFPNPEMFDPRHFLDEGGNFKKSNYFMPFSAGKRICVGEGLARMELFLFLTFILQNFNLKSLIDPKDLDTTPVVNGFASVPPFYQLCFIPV

As for `CC(C)(NC(=O)c1cc2[nH]c3ccccc3c(=O)c2cc1F)c1cnc2c(c1)OCCN2`, the values for the IC50 (in the series with PBMC; in series [1]; in the series with CCRF-CEM) were 320 nM, 17 nM and 920 nM, respectively.
In the case of `CCN1CCN(c2ccc(C(C)(C)NC(=O)c3cc4[nH]c5ccccc5c(=O)c4cc3F)cn2)CC1`, the Vd in series [2] was 7.4 L/kg; in series [3] it was 1.1 L/kg. Moreover, the values for the half-life in series [4] and in [10] were 4 h and 3.6 h, respectively. Besides, the values for the AUC in [5] and in series [8] were 5.2 µM·h and 102 µM·h, respectively. The bioavailability was determined as 88% in series [6] and 43% in series [7]. The IC50 against Cytochrome P450 2D6 is more than 20000 nM; in the series with PBMC, 220 nM; against Cytochrome P450 1A2, more than 20000 nM; in series [1], 17 nM; against Cytochrome P450 3A4, 13000 nM; in the series with CCRF-CEM, 770 nM. The IC50 was 19000 nM against Cytochrome P450 2C19 and more than 20000 nM on Cytochrome P450 2C9. Further, the MRT in series [9] was 4.4 h; in series [18] it was 5.5 h. Besides, the clearance in series [11] was determined as 29 mL/min/kg; in series [12] it was 3.4 mL/min/kg. The Tmax with Rattus norvegicus [13] was determined as 4 h. In addition, the result with Rattus norvegicus [14], with Rattus norvegicus [16] and in the series on Rattus norvegicus [20] was Active. The logP in series [15] was found to be 2.5. Besides, the results for the Cmax in [17] and in series [19] were 0.41 µM and 26 µM, respectively. In addition, the Activity in the series on Serum turned out to be 92%. For the same compound, the Papp in series [21] was 32 ×10⁻⁶ cm/s.
For `CC(C)(NC(=O)c1cc2[nH]c3ccccc3c(=O)c2cc1F)c1ccccn1`, the IC50 in series [1] is 29 nM; in the series on CCRF-CEM, 1000 nM.
Regarding `C[C@H](NC(=O)c1ccc2c(=O)c3ccccc3[nH]c2c1)c1ccccc1`, the IC50 in [1] amounted to 431 nM.
`CN(C)S(=O)(=O)c1cccc(C(C)(C)NC(=O)c2cc3[nH]c4ccccc4c(=O)c3cc2F)c1`: the IC50 in the series with PBMC amounted to 130 nM; in series [1], 7.9 nM; with CCRF-CEM, 380 nM.
In the case of `CC(C)(C)NC(=O)c1ccc2c(=O)c3ccccc3[nH]c2c1`, the IC50 in series [1] was determined as 59 nM; with CCRF-CEM, 3300 nM.
For the compound `CC(C)(NC(=O)c1cc2[nH]c3ccccc3c(=O)c2cc1F)c1cccc(S(C)(=O)=O)c1`, the IC50 in the series with PBMC was found to be 280 nM; in series [1], 12 nM; in the series on CCRF-CEM it was 580 nM.
Taken in the same sequence, the figures for `CN(C)CCOc1ccc(C(C)(C)NC(=O)c2cc3[nH]c4ccccc4c(=O)c3cc2F)cc1` were 210 nM, 20 nM and 560 nM.
Taken in the same sequence, the figures for `CN(C)c1ccc(C(C)(C)NC(=O)c2cc3[nH]c4ccccc4c(=O)c3cc2F)cn1` were 340 nM, 22 nM and 850 nM.
As for `CC(C)(NC(=O)c1ccc2c(=O)c3ccccc3[nH]c2c1)c1cccnc1`, the results for the IC50 (in the series on PBMC; in series [1]; in the series on CCRF-CEM) were 590 nM, 42 nM and 2200 nM, respectively.
As for `Cc1ccc(C(C)(C)NC(=O)c2cc3[nH]c4ccccc4c(=O)c3cc2F)cn1`, the IC50 came to 270 nM in the series on PBMC, 23 nM in [1] and 750 nM in the series with CCRF-CEM.
Turning to `CC(C)(NC(=O)c1ccc2c(=O)c3ccccc3[nH]c2c1)c1ccccn1`, the figures for the IC50 (in [1]; in the series on CCRF-CEM) were 53 nM and 2200 nM, respectively.
With `CC(C)(NC(=O)c1cc2[nH]c3ccccc3c(=O)c2cc1F)c1ccc(N2CCOCC2)nc1`, the IC50 was 210 nM in the series with PBMC, 20 nM in [1] and 660 nM in the series on CCRF-CEM.
